Results taken from ChEMBL document CHEMBL3286392, “Iron chelators in photodynamic therapy revisited: synergistic effect by novel highly active thiosemicarbazones” (ACS Med Chem Lett, 2014).
Active and inactive are the calls of the source. The calls are words filed in the database; no cut-off is given here.

Assays:
NHDF = assay: Dark cytotoxicity against human NHDF cells after 72 hrs by MTT assay; assay type: cell-based
[1] = Ratio of IC50 for p53-deficient human HCT116 cells to IC50 for human Raji cells; assay type: cell-based; conditions: hct-116
HeLa = assay: Dark cytotoxicity against human HeLa cells after 72 hrs by MTT assay; assay type: cell-based
HCT-116 [2] = assay: Dark cytotoxicity against human HCT116 cells expressing wild type p53 after 96 hrs by MTT assay; assay type: cell-based; conditions: HCT-116, 96 h
HCT-116 [3] = assay: Photocytotoxicity against human HCT116 cells expressing wild type p53 assessed as combination index incubated for 24 hrs followed by light irradiation measured after 24 hrs by MTS assay in presence of ALA; assay type: functional
Method in brief: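 HCT 116+/+ cells were treated with TSC at a range of concentrations plus ALA held at 1 mM. PpIX was irradiated at varied light doses, with doses increased in constant ratio. CI was calculated by the Chou–Talalay method as the summed doses in the combination divided by the dose of each therapy alone giving the same cytotoxic effect.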

HCT-116 [4] = assay: Induction of ROS generation in human HCT116 cells expressing wild type p53 at 1.6 nM after 24 hrs by spectrophotometry; assay type: functional, cell-based
HCT-116 [5] = assay: Photocytotoxicity against human HCT116 cells expressing wild type p53 incubated for 24 hrs followed by light irradiation measured after 24 hrs by MTS assay in presence of ALA and FeCl3; assay type: functional, cell-based
HCT-116 [6] = assay: Cytotoxicity against human HCT116 cells expressing wild type p53 assessed as cell death at 50 uM; assay type: cell-based; conditions: hct-116, 50 µM
Raji = assay: Dark cytotoxicity against human Raji cells after 72 hrs by MTT assay; assay type: cell-based
HCT-116 [7] = assay: Dark cytotoxicity against p53-deficient human HCT116 cells after 96 hrs by MTT assay; assay type: cell-based; conditions: HCT-116, 96 h
HCT-116 [8] = assay: Induction of 5-aminolevulinic acid-induced cellular PpIX formation in human HCT116 cells expressing wild type p53 at 50 uM by fluorescence plate reader analysis; assay type: functional, cell-based
[9] = Ratio of IC50 for human HCT116 cells expressing wild type p53 to IC50 for human NHDF cells; assay type: cell-based, HCT-116; conditions: HCT116 cells expressing wild type p53 and NHDF cells, read-out: Ratio IC50
HCT-116 [10] = assay: Induction of ROS generation in human HCT116 cells expressing wild type p53 at 8 nM after 24 hrs by spectrophotometry; assay type: functional, cell-based
HCT-116 [11] = assay: Induction of ROS generation in human HCT116 cells expressing wild type p53 at 4 uM after 24 hrs by spectrophotometry; assay type: functional, cell-based

Compound | IC50 (NHDF) | Ratio IC50 [1] | IC50 (HeLa) | IC50 (HCT-116 [2]) | CI (HCT-116 [3]) | Activity (HCT-116 [4]) | Activity (HCT-116 [5]) | Activity (HCT-116 [6]) | IC50 (Raji) | IC50 (HCT-116 [7]) | Activity (HCT-116 [8]) | selectivity ratio [9] | Activity (HCT-116 [10]) | Activity (HCT-116 [11])
S=C(NN=C(c1ccccn1)c1ccccn1)N1CCN(c2ccccc2)CC1 | 0.00173 µM | 2.4 | 570 nM | 0.81 nM | 0.47 | Active | Active | Toxic | 0.32 nM | 0.76 nM |  |  |  | 
CN(C)C(=S)N/N=C/c1c(O)ccc2cccnc12 | > 20 µM |  |  | > 20000 nM | 6.08 |  | Active |  |  | > 20000 nM | inactive |  |  | 
Oc1cccc2ccc(/C=N/NC(=S)N3CCOCC3)nc12 | > 10 µM |  | 176 nM | 3.84 nM | 0.08 |  | Active | Toxic | 21.2 nM | 16.8 nM |  | 2770 | Active | 
CCN1CCN(C(=S)N/N=C/c2ccccc2O)CC1 | > 20 µM |  | > 20000 nM | > 20000 nM | 0.95 |  | Active |  | > 10000 nM | > 20000 nM | inactive |  |  | 
NC(=S)N/N=C/c1ncccc1N [TRIAPINE] |  |  |  | 1230 nM | 0.85 |  | Active |  |  |  |  |  |  | Active
CC(=O)N(O)CCCCCNC(=O)CCC(=O)N(O)CCCCCNC(=O)CCC(=O)N(O)CCCCCN [DEFEROXAMINE] |  |  |  | > 200000 nM | 1.01 |  | Active |  |  | > 200000 nM | inactive |  |  | 
